Measurements reported in ChEMBL document CHEMBL3861970, “Penipyridones A-F, Pyridone Alkaloids from Penicillium funiculosum” (J Nat Prod, 2016).
Calls of active or inactive are those of the source. The calls are words filed in the database; no cut-off is given here.

Legend:
Type in all cases: functional, cell-based
[1] = Cytotoxicity against human HeLa cells assessed as growth inhibition after 48 hrs by SRB assay
[2] = Cytotoxicity against human HL60 cells assessed as growth inhibition after 48 hrs by SRB assay; details: HL-60, 48 h
[3] = Cytotoxicity against human K562 cells assessed as growth inhibition after 48 hrs by SRB assay; details: K562, 48 h
HepG2 [4] = assay: Lipid lowering activity in human HepG2 cells assessed as decrease in oleic acid elicited lipid accumulation at 10 uM treated 12 hrs post oleic acid addition measured 6 hrs post dose by oil-red O staining method
Summary of the method: (§1)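 HepG2 cells (ATCC origin) grown in DMEM with 10% FBS and penicillin/streptomycin to 70–80% confluence. They were loaded with 100 μM oleic acid in DMEM for 12 h, then exposed for 6 h to 10 μM compound, lovastatin as positive control, or oleic acid alone. Read-outs were Oil-Red O staining (n = 8) or TC/TG determination (n = 3). Each experiment was repeated at least three times; means ± SEM.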

[5] = Cytotoxicity against human A549 cells assessed as growth inhibition after 48 hrs by SRB assay; details: A549, 48 h
HepG2 [6] = assay: Lipid lowering activity in human HepG2 cells assessed as decrease in triglyceride level at 10 uM treated 12 hrs post oleic acid addition measured 6 hrs post dose; summary of the method: as §1
HepG2 [7] = assay: Lipid lowering activity in human HepG2 cells assessed as decrease in total cholesterol level at 10 uM treated 12 hrs post oleic acid addition measured 6 hrs post dose; summary of the method: as §1

## CC(=O)O[C@@H](c1ccccc1)c1cc(=O)c(C(N)=O)cn1CCO
[1]
  IC50: > 50 µM
[2]
  IC50: > 50 µM
[3]
  IC50: > 50 µM
HepG2 [4]
  Activity: Active
[5]
  IC50: > 50 µM
HepG2 [6]
  Activity: Active
HepG2 [7]
  Activity: Active

## NC(=O)c1c[nH]c([C@@H](O)c2ccccc2)cc1=O
[1]
  IC50: > 50 µM
[2]
  IC50: > 50 µM
[3]
  IC50: > 50 µM
HepG2 [4]
  Activity: Active
[5]
  IC50: > 50 µM
HepG2 [6]
  Activity: Active
HepG2 [7]
  Activity: Active

## CC(C)CC(=O)NC(=O)c1cn(CCO)c([C@@H](O)c2ccccc2)cc1=O
[1]
  IC50: > 50 µM
[2]
  IC50: > 50 µM
[3]
  IC50: > 50 µM
[5]
  IC50: > 50 µM

## COC(=O)c1c[nH]c([C@@H](O)c2ccccc2)cc1=O
[1]
  IC50: > 50 µM
[2]
  IC50: > 50 µM
[3]
  IC50: > 50 µM
HepG2 [4]
  Activity: Active
[5]
  IC50: > 50 µM
HepG2 [6]
  Activity: Active
HepG2 [7]
  Activity: Active

## CC(=O)O[C@@H](c1ccccc1)c1cc(=O)c(C(=O)NC(=O)CC(C)C)cn1CCO
[1]
  IC50: > 50 µM
[2]
  IC50: > 50 µM
[3]
  IC50: > 50 µM
HepG2 [4]
  Activity: Active
[5]
  IC50: > 50 µM
HepG2 [6]
  Activity: Active
HepG2 [7]
  Activity: Active

## NC(=O)c1cn(CCO)c([C@@H](O)c2ccccc2)cc1=O
[1]
  IC50: > 50 µM
[2]
  IC50: > 50 µM
[3]
  IC50: > 50 µM
[5]
  IC50: > 50 µM

## CC(C)CC(=O)NC(=O)c1c[nH]c([C@@H](O)c2ccccc2)cc1=O
[1]
  IC50: > 50 µM
[2]
  IC50: > 50 µM
[3]
  IC50: > 50 µM
[5]
  IC50: > 50 µM
